Screening data from PubChem BioAssay.
In the library only some 4% were active in any assay of this set; here they are far more common.
GRIN3A LBD mod – NR3A (human) ligand-binding domain modulation. NR3A LBD differential scanning fluorimetry, Tm shift; 0% = protein alone, 100% = glycine-bound protein. Tm shift relative to glycine control, % at 25 µM. AID 1259313. 340,000 tested, 2.5% active;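 active means melting temperature shift of at least 10% of the positive control shift, at one fixed dose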
iPSC survival up – increases survival of single human iPS cells; hiPSC single-cell survival, ATPlite luminescence; 100% = ROCK inhibitor wells, 0% = DMSO; survival enhancement, % at 20 µM; 360,000 tested, 0.044% active; in the data active means survival enhancement above about 18%;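 further: cells exposed to compounds for 16 hours before the ATP read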
SENP1 FRET inh – blocks the human SENP1 SUMO protease catalytic domain; 360,000 tested, 0.21% active; recombinant SENP1 catalytic domain, CyPet-SUMO1-YPet FRET cleavage; inhibition, % at 10 µM; Q9P0U3;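 active means inhibition at least 30% at 10 µM, raw YFP signal under a set limit, fluorescence ratio 0.5 to 1.5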;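 further: 0% = enzyme with DMSO and 100% = no enzyme wells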
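Assay system: hSENP1 catalytic domain, recombinant. Amount: SENP1 enzyme, 20 pM final. Schedule: 50 min reaction, RT, dark. Technique: FRET, CFP and YFP emission. Control set: no-enzyme wells low, DMSO-plus-enzyme wells high control.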
H9c2 protect – protects H9c2 cardiomyocytes from peroxide injury. AID 588492. protection from H2O2 cell death, % at 20 µM. 360,000 tested, 0.63% active. H2O2 injury protection, ATPLite, 2 h;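 active means compounds giving at least 50% protection of heart cells from peroxide-induced death in the single-dose screen, raw or plate-pattern-corrected value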;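 further: 0% = DMSO wells with peroxide and 100% = DMSO wells without peroxide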
FAS TE block – inhibitors of human fatty acid synthase thioesterase domain | 360,000 tested, 0.67% active | inhibition, % at 15 µM | recombinant FAS-TE, OMFH fluorogenic substrate, fluorescence endpoint | P49327;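 active means compounds whose normalised, plate-corrected inhibition of enzyme fluorescence in the single-dose primary screen is 50% or more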;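 further: 0% = DMSO with enzyme and 100% = substrate without enzyme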
Arrestin-AP2 inh – human beta-arrestin and AP2 interaction inhibition | inhibition, % at 10 µM | AID 504490 | 340,000 tested, 0.31% active | FITC-arrestin peptide / GST-AP2 beads, flow cytometry; AP2 beta2 appendage carries R879A mutation;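 active means inhibition above a set limit, near 3 SD of compounds lacking own fluorescence, cut at about 54% in these data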;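 further: plate controls were DMSO wells for no effect and 5 µM unlabelled arrestin peptide for full effect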
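System: GST-AP2 R879A glutathione beads | Also added: FITC-arrestin peptide, 50 nM | Times: 12 min plus 1 h, RT | Signal: Bead flow cytometry, FITC channel | Buffer or medium: PBS with 0.05% Tween 20 and 0.1% BSA | Read-out basis: Percent drop in bead-associated FITC signal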
FAS-TE conf – confirmation of human fatty acid synthase thioesterase inhibitors. recombinant FAS-TE, OMFH fluorogenic substrate, fluorescence. inhibition, % at 15 µM. 2,300 tested, 45% active. shares compounds with FAS TE block;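 active means compounds inhibiting the enzyme by at least 50% at 15 µM in any one of the replicates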;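 further: 0% = enzyme with DMSO only and 100% = wells lacking enzyme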
* marks the source's active call; other numbers are inactive results; nt = no result shown.

SMILES	GRIN3A LBD mod	iPSC survival up	SENP1 FRET inh	H9c2 protect	FAS TE block	Arrestin-AP2 inh	FAS-TE conf
N#Cc1ccc(-c2cccnc2)nc1SCc1ccc(Cl)cc1Cl	-1.4	-2.5	0.6	-6.4	55.4*	-5.7	16.4
Cc1ccc(-c2csc(C(O)c3ccccc3)n2)cc1C (centres undefined)	nt	6.2	-0.5	-10.1	10.6	nt	nt
COc1ccc(-c2csc(N3C(=O)C4C5c6ccccc6C(c6ccccc65)C4C3=O)n2)cc1 (centres undefined)	0.8	1.1	0.1	-3.5	63.2*	-3.3	33.8
CC(=O)c1cnc(N(C)C)s1	-1.3	-0.4	0.3	5.2	-1.8	9.5	nt
O=C(Cn1cnc2cc([N+](=O)[O-])ccc2c1=O)Nc1ccc2c(c1)OCO2	-1.4	-1.7	-12.6	-1.0	75.0*	11.0	53.4*
COc1ccccc1-c1cnc(C(O)c2ccc(F)c(F)c2)[nH]1 (centres undefined)	nt	-0.2	-1.2	-1.8	-0.9	nt	nt
Cc1cc(C)c(O)c(-c2cc(C(=O)NCCc3ccc(S(N)(=O)=O)cc3)[nH]n2)c1	-5.1	0.4	-1.3	16.3	5.6	22.7	nt
CC(C)=CCC/C(C)=C/CNC(=O)C[C@H]1C[C@H](C(=O)N2CCOCC2)[C@@]2(CCC3CCCC3)c3[nH]c4cc(CCC(=O)N(C)C)ccc4c3CCN2C1=O	-5.7	-2.3	-2.3	-16.4	15.2	3.2	nt
COc1ccc(C(=O)C(C)N(C(=O)c2ccc(Cl)cc2Cl)N2C(=O)C3C4C=CC(C4)C3C2=O)cc1 (centres undefined)	-1.4	-1.2	0.4	3.6	60.1*	3.9	9.0
CCn1cc(C(=O)NCc2ccco2)c(=O)c2cc(S(=O)(=O)N3CCC(C)CC3)ccc21	-5.6	0.7	-2.8	-3.9	74.5*	4.3	83.7*
CSc1nc2ccccc2n1Cc1cccc([N+](=O)[O-])c1	-2.9	-1.4	0.5	-3.3	58.6*	22.1	29.5
Cc1cccc(Oc2cc(NC(=O)Cn3cnc([N+](=O)[O-])n3)cc([N+](=O)[O-])c2)c1	27.4*	0.3	1.7	-11.4	59.3*	nt	44.4
COc1cccc(C(C(=O)NC(C)(C)C)N(C(=O)CCC(=O)Nc2cc(C)on2)C(C)(C)C)c1OC (centres undefined)	-2.5	-2.6	0.7	-0.4	-3.5	-5.8	nt
CCOC1=C2CN(S(=O)(=O)c3ccc(C)cc3)[C@@H](c3ccccc3)C[C@H]2[C@H]2C(=O)N(c3ccccc3)C(=O)[C@H]2C1	nt	-0.9	18.5	0.1	68.8*	nt	9.4
O=C(CSc1nnc2ccccn12)Nc1ccccc1C(=O)O	-0.2	0.7	1.4	2.7	-3.5	14.4	nt
O=C(Nc1ccc(Cc2ccncc2)cc1)c1cc([N+](=O)[O-])ccc1N1CCOCC1	-2.3	0.3	2.6	-1.5	81.5*	21.8	88.0*
CC1(C(=O)NCc2ccco2)CCN1C(=O)C1(c2ccccc2)CC1 (centres undefined)	nt	1.4	-1.2	4.0	-6.8	nt	nt
COc1cc(C=CC(=O)N2CCN(CC(=O)N3CCCC3)CC2)cc(OC)c1OC	nt	1.5	1.2	-1.3	-5.8	nt	nt
Cc1ccc(-n2c(=O)c3sccc3n(Cc3cc(=O)n4ccccc4n3)c2=O)cc1	-3.6	2.2	1.0	-6.9	-6.7	-3.1	nt
COc1cccc(C(O)c2nc(-c3ccccc3)cs2)c1 (centres undefined)	nt	-2.0	-2.0	-11.2	3.3	nt	nt
COc1ccc(C(=O)N/C(=C\c2cn(S(=O)(=O)N(C)C)c3ccccc23)C(=O)NCCCN2CCOCC2)cc1	-2.1	0.0	-2.6	2.7	57.3*	5.1	74.5*
Fc1nc(F)c(F)c(NCCCNc2c(F)c(F)nc(F)c2F)c1F	3.3	0.7	1.5	-19.8	55.0*	40.6	57.4*
Cc1cccc(NC(=O)CNC(=O)COC(=O)c2ccc(C(C)(C)C)cc2)c1C	-1.6	3.6	0.3	-14.5	63.8*	-2.3	51.3*
Cc1ccc2c(c1C)-c1c(ccc(C)c1C)C(=O)C2=O	4.0	-1.8	3.2	-16.4	61.1*	-19.4	56.0*
CN1C(C(=O)NCc2cccc(C(F)(F)F)c2)CC2Cn3c(nc4cc5ccccc5cc43)C21 (centres undefined)	-0.4	2.1	1.1	-8.5	-1.7	4.0	nt
SMILES	GRIN3A LBD mod	iPSC survival up	SENP1 FRET inh	H9c2 protect	FAS TE block	Arrestin-AP2 inh	FAS-TE conf
O=C(NC(=S)Nc1ccccc1)c1cc([N+](=O)[O-])ccc1N1CCOCC1	-4.9	-0.7	0.2	-0.6	57.7*	1.1	51.0*
O=C(Nc1c(C(=O)N2CCOCC2)cnn1-c1ccccc1)c1ccc([N+](=O)[O-])cc1	-1.1	0.7	-0.7	-1.2	52.3*	-1.4	56.0*
COc1cc(C(=S)N2CCOCC2)ccc1OS(=O)(=O)c1ccc(NC(C)=O)cc1	0.5	-0.7	3.0	-16.2	18.1	-9.2	nt
CCc1cccc(NC(=O)COC(=O)c2cc([N+](=O)[O-])ccc2N2CCOCC2)c1	-5.3	0.6	-0.6	-1.5	86.7*	-8.9	89.2*
CC1(C(=O)Nc2nccs2)CCN1C(=O)CC(c1ccccc1)c1ccccc1 (centres undefined)	nt	-1.0	4.7	9.5	12.2	nt	nt
O=C(NCc1ccccc1)c1cc(C2CCCN(S(=O)(=O)c3ccccc3)C2)on1 (centres undefined)	nt	5.5	0.7	-0.2	16.6	nt	nt
COc1ccc2c(c1)c(CC(=O)Nc1ccccc1OC)c(C)n2C(=O)c1ccc(Cl)cc1	-2.4	-1.2	1.3	-0.9	51.6*	-0.7	12.2
CCC(=O)NC(c1cc(Cl)c2cccnc2c1O)C1CC1 (centres undefined)	-20.6	-2.6	0.2	32.9	9.1	-5.8	nt
Cc1nnc(SC(C(=O)Nc2ccc(Cl)c([N+](=O)[O-])c2)c2ccccc2)[nH]c1=O (centres undefined)	5.1	0.1	0.5	1.7	51.8*	-0.8	53.1*
CC(=O)Nc1ccc(S(=O)(=O)N2CCC(c3nc4ccccc4[nH]3)CC2)cc1	-1.9	-1.5	1.9	-1.3	-0.2	0.8	nt
CN(Cc1ccccc1)C(=O)c1ccc(NC(=O)Cc2ccc(NC(=O)C3CCCN(S(=O)(=O)c4cccc([N+](=O)[O-])c4)C3)cc2)cc1 (centres undefined)	8.6	0.5	2.3	-7.5	58.7*	-3.4	5.3
